Columns and labels:
Settings in all cases: in vivo
[1] = Drug excretion in feces of male cynomolgus monkey treated with [14C]sunitinib at 6 mg/kg, po administered as single dose by liquid scintillation counting; type: ADME, organism-based, Macaca fascicularis; design: dose 6 mg/kg, dosed compound name [14C]Sunitinib, route oral
Outline: (§1)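 Cynomolgus monkeys given one oral gavage dose of [14C]sunitinib L-malate, 6 mg/kg (37 µCi/kg). Urine collected at 0-4, 4-8 and 8-24 h, feces at 0-8 and 8-24 h, then both daily to 14 days; samples stored at -80 °C. Duplicate urine aliquots counted by liquid scintillation; homogenized feces combusted before counting.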

[2] = Drug excretion in feces of female cynomolgus monkey treated with [14C]sunitinib at 6 mg/kg, po administered as single dose by liquid scintillation counting; type: ADME, organism-based, Macaca fascicularis; design: dose 6 mg/kg, dosed compound name [14C]Sunitinib, route oral; outline: as §1
[3] = Drug excretion in feces of human treated with [14C]sunitinib at 50 mg, po administered as single dose by liquid scintillation counting

| SMILES | Compound recovery [1] [%] | Compound recovery [2] [%] | Compound recovery [3] |
| --- | --- | --- | --- |
| CCN(CC)CCNC(=O)c1c(C)[nH]c(CC2C(=O)Nc3ccc(F)cc32)c1C (stereo not given) | 1.5 | 1 | metabolite_not_detected |
| CCNCCNC(=O)c1c(C)[nH]c(C=C2C(=O)Nc3ccc(F)cc32)c1C (mixture of isomers) | 30.7 | 29.3 |  |

Reference: ChEMBL document CHEMBL3525900, “Pharmacokinetics, distribution, and metabolism of [14C]sunitinib in rats, monkeys, and humans” (Drug Metab Dispos, 2012)
